Consider 13 compounds from ChEMBL document CHEMBL4038273, “MAO enzymes inhibitory activity of new benzimidazole derivatives including hydrazone and propargyl side chains” (Eur J Med Chem, 2017).

Bounds are passed on as bounds.

Data set [1] has as its target T1, Amine oxidase [flavin-containing] A (Homo sapiens, UniProt P21397).
T1 sequence (P21397 whole entry): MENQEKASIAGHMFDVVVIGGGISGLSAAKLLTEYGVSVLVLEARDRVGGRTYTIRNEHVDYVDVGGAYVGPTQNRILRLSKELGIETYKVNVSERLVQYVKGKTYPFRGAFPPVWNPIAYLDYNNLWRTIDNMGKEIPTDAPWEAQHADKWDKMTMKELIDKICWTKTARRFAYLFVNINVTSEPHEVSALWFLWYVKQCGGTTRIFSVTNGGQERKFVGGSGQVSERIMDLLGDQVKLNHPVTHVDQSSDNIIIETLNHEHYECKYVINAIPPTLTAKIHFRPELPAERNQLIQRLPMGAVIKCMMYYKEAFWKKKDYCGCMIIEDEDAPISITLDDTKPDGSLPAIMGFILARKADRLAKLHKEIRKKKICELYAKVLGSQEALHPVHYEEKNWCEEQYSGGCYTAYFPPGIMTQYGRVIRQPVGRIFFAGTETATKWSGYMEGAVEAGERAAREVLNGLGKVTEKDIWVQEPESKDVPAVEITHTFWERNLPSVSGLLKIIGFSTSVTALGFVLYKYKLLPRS
Kind of data set: Inhibition of recombinant human MAO-A expressed in baculovirus infected BTI insect cells at 10^-4 to 10^-3 uM using tyramine as substrate pretreated for 30 mins followed by substrate addition incubated for 30 mins measured at 5 mins interval by horse-radish peroxidase/amplex red-based fluorometric method relative to control. As to conditions: 0.5 h. A digest of the protocol: (§1)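 Recombinant hMAO-A (0.5 U/mL stock) or hMAO-B (0.64 U/mL stock) in phosphate buffer, preincubated with inhibitor (solutions 10^-3 to 10^-9 M in 2% DMSO) for 30 min at 37°C. Working solution (HRP, Amplex Red, tyramine) then added for 30 min at 37°C, with fluorescence (Ex/Em 535/587 nm) read every 5 min. Background-subtracted against DMSO control; quadruplicate.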

The target in data set [2] is T2, Amine oxidase [flavin-containing] B (Homo sapiens, UniProt P27338).
T2 sequence (P27338 whole entry): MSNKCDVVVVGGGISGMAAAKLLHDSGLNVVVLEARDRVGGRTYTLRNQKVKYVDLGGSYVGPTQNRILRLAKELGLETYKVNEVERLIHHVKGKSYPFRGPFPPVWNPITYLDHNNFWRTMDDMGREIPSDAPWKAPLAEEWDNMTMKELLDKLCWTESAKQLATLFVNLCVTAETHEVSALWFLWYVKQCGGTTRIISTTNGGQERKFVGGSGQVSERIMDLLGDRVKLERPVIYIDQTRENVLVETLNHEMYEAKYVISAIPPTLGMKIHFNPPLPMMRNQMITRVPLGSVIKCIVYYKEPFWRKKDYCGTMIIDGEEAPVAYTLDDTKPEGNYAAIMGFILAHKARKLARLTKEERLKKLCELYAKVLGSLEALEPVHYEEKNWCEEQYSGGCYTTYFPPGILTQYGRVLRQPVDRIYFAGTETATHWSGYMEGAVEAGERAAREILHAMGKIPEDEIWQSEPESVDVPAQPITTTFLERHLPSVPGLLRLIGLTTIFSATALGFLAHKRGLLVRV
Kind of data set: Inhibition of recombinant human MAO-B expressed in baculovirus infected BTI insect cells at 10^-4 to 10^-3 uM using tyramine as substrate pretreated for 30 mins followed by substrate addition incubated for 30 mins measured at 5 mins interval by horse-radish peroxidase/amplex red-based fluorometric method. As to conditions: 0.5 h. A digest of the protocol: as §1

Data set [3] has as its target T1, Amine oxidase [flavin-containing] A. Kind of data set: Inhibition of recombinant human MAO-A expressed in baculovirus infected BTI insect cells using tyramine as substrate pretreated for 30 mins followed by substrate addition incubated for 30 mins measured at 5 mins interval by horse-radish peroxidase/amplex red-based fluorometric method. A digest of the protocol: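 Recombinant hMAO-A (0.5 U/mL stock) or hMAO-B (0.64 U/mL stock) in phosphate buffer, preincubated with inhibitor (solutions 10^-3 to 10^-9 M in 2% DMSO) for 30 min at 37°C. Background-subtracted against DMSO control; quadruplicate.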

Data set [4] has as its target T2, Amine oxidase [flavin-containing] B. Put plainly: Inhibition of recombinant human MAO-B expressed in baculovirus infected BTI insect cells using tyramine as substrate pretreated for 30 mins followed by substrate addition incubated for 30 mins measured at 5 mins interval by horse-radish peroxidase/amplex red-based fluorometric method. The data set is classed as cell-based.

For a further data set, the species on record is Homo sapiens. Kind of data set: Selectivity index, ratio of IC50 for recombinant human MAO-A expressed in baculovirus infected BTI insect cells to IC50 for recombinant human MAO-B expressed in baculovirus infected BTI insect cells. In short, it runs like this: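 Selectivity index calculated as IC50(MAO-A)/IC50(MAO-B), with both IC50 values from the fluorometric tyramine/HRP/Amplex Red inhibition assay.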

Regarding `C#CCn1c(-c2ccc(C(=O)N/N=C/c3ccc[nH]3)cc2)nc2ccccc21`, the “inhibition (INH)” value in data set [1] and in data set [2] was “Not Active” each time. Further, the IC50 in data set [3] and in data set [4] was at least 1000 µM each time.
For the compound `C#CCn1c(-c2ccc(C(=O)N/N=C/c3ccc([N+](=O)[O-])s3)cc2)nc2ccccc21`, the results for the IC50 in data set [3] and in data set [4] were 27.1 µM and 0.881 µM, respectively. In addition, the Ratio IC50 in the data set filed under Homo sapiens was determined as 30.7.
Consider `C#CCn1c(-c2ccc(C(=O)N/N=C/c3cccn3C)cc2)nc2ccccc21`, for which the “inhibition (INH)” value in data set [1] was below 50%. The IC50 in data set [3] was at least 100 µM; in data set [4], 12.2 µM. The Ratio IC50 in the data set filed under Homo sapiens is above 8.22.
As for `C#CCn1c(-c2ccc(C(=O)N/N=C/c3cc(OC)cc(OC)c3)cc2)nc2ccccc21`, in data set [1], the “inhibition (INH)” value is recorded as below 50%. Further, the IC50 in data set [3] was at least 100 µM; in data set [4], 25.2 µM. Further, in the data set filed under Homo sapiens, the Ratio IC50 was above 3.96.
With `C#CCn1c(-c2ccc(C(=O)N/N=C/c3cccc(O)c3)cc2)nc2ccccc21`, the “inhibition (INH)” value in data set [1] and in data set [2] was “Not Active” throughout. Further, the IC50 in data set [3] and in data set [4] was at least 1000 µM in each case.
On to `C#CCn1c(-c2ccc(C(=O)N/N=C/c3ccccc3OC)cc2)nc2ccccc21`, for which the “inhibition (INH)” value in data set [1] and in data set [2] was “Not Active” in each case. The IC50 in data set [3] and in data set [4] was at least 1000 µM throughout.
With `C#CCn1c(-c2ccc(C(=O)N/N=C/c3cc(O)cc(O)c3)cc2)nc2ccccc21`, the IC50 in data set [3] came out at 19.6 µM; in data set [4], 10.3 µM. Besides, the Ratio IC50 in the data set filed under Homo sapiens was determined as 1.9.
The matching figures for `C#CCn1c(-c2ccc(C(=O)N/N=C/c3ccc(O)cc3)cc2)nc2ccccc21`: 2.82 µM, 1.97 µM and 1.43.
With `C#CCn1c(-c2ccc(C(=O)N/N=C/c3cccc(OC)c3)cc2)nc2ccccc21`, the “inhibition (INH)” value in data set [1] was below 50%. In addition, the figures for the IC50 in data set [3] and in data set [4] were at least 100 µM and 12.6 µM, respectively. In addition, the Ratio IC50 in the data set filed under Homo sapiens is above 7.93.
As for `C#CCn1c(-c2ccc(C(=O)N/N=C/c3cccs3)cc2)nc2ccccc21`, the “inhibition (INH)” value in data set [1] and in data set [2] was “Not Active” in each case. Besides, the values for the IC50 in data set [3] and in data set [4] were at least 1000 µM and at least 100 µM, respectively.
For `C#CCn1c(-c2ccc(C(=O)N/N=C/c3cccc(OC)c3OC)cc2)nc2ccccc21`, the 50% inhibitory concentration (IC50) in data set [3] turned out to be 53.5 µM; in data set [4] it was 18.5 µM. Besides, the Ratio IC50 in the data set listed under Homo sapiens amounted to 2.89.
Turning to `C#CCn1c(-c2ccc(C(=O)N/N=C/c3ccc(Cl)cc3)cc2)nc2ccccc21`, the “inhibition (INH)” value in data set [1] was below 50%. Moreover, the results for the concentration for half-maximal inhibition (IC50) in data set [3] and in data set [4] were at least 100 µM and 10.2 µM, respectively. Further, in the data set filed under Homo sapiens, the Ratio IC50 was above 9.85.
For the compound `C#CCn1c(-c2ccc(C(=O)N/N=C/c3ccc(OC)cc3)cc2)nc2ccccc21`, the IC50 in data set [3] came out at 43.3 µM; in data set [4] it was 1.94 µM. For the same compound, the Ratio IC50 in the data set filed under Homo sapiens is 22.3.
